# From ChEMBL document CHEMBL3526143, “Pulmonary metabolism of resveratrol: in vitro and in vivo evidence” (Drug Metab Dispos, 2013)
# Columns and labels:
# [1] = Partial substrate inhibition in human lung S9 fractions treated with trans-resveratrol preincubated for 3 mins followed by PAPS addition measured after 60 mins by Eadie-Hofstee plot analysis; assay type: ADME
# Method in brief: (§1)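 Sulfation uses pooled lung S9 (mouse 1 mg/ml, human 0.5 mg/ml final) with substrate at 0.01 µM–5 mM in 2% HP-β-CD, 5 mM MgCl2 and 10 mM potassium phosphate pH 6.5 at 37°C. After 3 min preincubation, 1 mM PAPS is added for 60 min, and the reaction is stopped with ascorbic acid and cold methanol. Triplicates are run, with a control lacking PAPS. Kinetics are fitted by nonlinear regression (partial substrate inhibition) after Eadie-Hofstee inspection.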
# [2] = Plasma protein binding in mouse at 20 uM by equilibrium dialysis method; assay type: ADME, cell-free; conditions: read-out: PPB (converted)
# Method in brief: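 Equilibrium dialysis uses 5K MWCO membranes on a rotator at 37°C under 10% CO2. Thawed mouse plasma is adjusted to pH 7.4, and each analyte is tested at 20 µM; n = 3.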
# [3] = Partial substrate inhibition in mouse lung S9 fractions treated with trans-resveratrol preincubated for 3 mins followed by PAPS addition measured after 60 mins by Eadie-Hofstee plot analysis; assay type: ADME; method in brief: as §1
# [4] = Drug level in human lung microsomes treated with trans-resveratrol at 0.5 mM measured at 60 mins; assay type: ADME; conditions: 1 h, 500 µM
# Method in brief: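 Pooled human lung microsomes at 0.1, 0.5 and 2.5 mg/ml final, with 0.5 mM substrate in 2% final HP-β-CD, are incubated with UDPGA cofactor for 60 min. Glucuronide is quantified by LC-MS/MS, with an LOQ of 10 ng/ml.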
# [5] = Partial substrate inhibition in mouse lung S9 fractions treated with trans-resveratrol preincubated for 3 mins followed by UDPGA addition measured after 60 mins by Eadie-Hofstee plot analysis; assay type: ADME
# Method in brief: (§2)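 Pooled mouse lung S9 (0.5 mg/ml final) is incubated with substrate at 0.01 µM–5 mM in 2% final HP-β-CD, alamethicin 10 µg/ml, 5 mM MgCl2 and Tris-HCl 100 mM pH 7.4 at 37°C. The reaction is started with 5 mM UDPGA and stopped at 60 min with ascorbic acid and cold methanol. Triplicates are run, with a control lacking UDPGA. Data are screened on Eadie-Hofstee plots and fitted by nonlinear regression to a partial substrate inhibition model.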
# [6] = Drug metabolism in mouse lung S9 fractions assessed as trans-resveratrol-3-sulfate formation preincubated for 3 mins followed by PAPS addition measured after 60 mins by Eadie-Hofstee plot analysis; assay type: ADME, tissue-based; conditions: s9, 1 h; method in brief: as §1
# [7] = AUC (0 to infinity) in C57BL/6 mouse at 15 mg/kg, iv; assay type: ADME, organism-based; design: time infinity, dose 15 mg/kg, route intravenous; conditions: plasma
# Method in brief: (§3)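 Male C57BL/6 mice, 20–25 g, given a single IV dose of 15 mg/kg in 20% HP-β-CD in saline. Blood (20 µl) is drawn serially through a carotid artery cannula at 2.5–600 min, and plasma is assayed by LC-MS/MS. Noncompartmental analysis gives AUC by the linear trapezoidal rule, CL = dose/AUC0-inf, Vss = CL × MRT0-inf and t1/2 = 0.693/λ; n = 5.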
# [8] = Clearance in C57BL/6 mouse at 15 mg/kg, iv; assay type: ADME, organism-based; design: dose 15 mg/kg, route intravenous; conditions: in vivo; method in brief: as §3
# [9] = Drug metabolism in human lung S9 fractions assessed as trans-resveratrol-3-sulfate formation preincubated for 3 mins followed by PAPS addition measured after 60 mins by Eadie-Hofstee plot analysis; assay type: ADME, tissue-based; conditions: s9, 1 h; method in brief: as §1
# [10] = Drug metabolism in mouse lung S9 fractions assessed as trans-resveratrol-3-O-glucuronide formation preincubated for 3 mins followed by UDPGA addition measured after 60 mins by Eadie-Hofstee plot analysis; assay type: ADME, tissue-based; conditions: s9, 1 h; method in brief: as §2
# [11] = Terminal half life in C57BL/6 mouse at 15 mg/kg, iv; assay type: ADME, organism-based; design: dose 15 mg/kg, route intravenous; conditions: in vivo, read-out: beta t1/2; method in brief: as §3
# [12] = Bioavailability in C57BL/6 mouse at 15 mg/kg, iv; assay type: ADME, organism-based; conditions: in vivo
# [13] = Volume of distribution at steady state in C57BL/6 mouse at 15 mg/kg, iv; assay type: ADME, organism-based; design: dose 15 mg/kg, route intravenous; conditions: in vivo, read-out: Vdss; method in brief: as §3
SMILES,Ki [1],fraction unbound at 20 µM [2],Ki [3],Drug metabolism [4],Ki [5],Km [6],Vmax [6],AUC(0-inf) [7],clearance [8],Km [9],Vmax [9],Km [10],Vmax [10],half-life [11],bioavailability [12],Vd [13]
O=S(=O)(O)Oc1cc(O)cc(/C=C/c2ccc(O)cc2)c1,23.2 mM,0.128,2.02 mM,,,,,,,,,,,,,
O=C(O)[C@H]1O[C@@H](Oc2cc(O)cc(/C=C/c3ccc(O)cc3)c2)[C@H](O)[C@@H](O)[C@@H]1O,,0.333,,< 10 ng/mL,6.63 mM,,,,,,,,,,,
Oc1ccc(/C=C/c2cc(O)cc(O)c2)cc1 [RESVERATROL],,0.0805,,,,2.69 µM,7.05 pmol/min/mg,4.92 µM·h,280 mL/min/kg,4.45 µM,16.15 pmol/min/mg,7.34 µM,324.4 pmol/min/mg,1.69 h,49.9%,34.9 L/kg
